The source of these data is ChEMBL document CHEMBL3232993, “Design, synthesis, and structure-activity relationship of a novel series of GluN2C-selective potentiators” (J Med Chem, 2014).

The structures appear in SMILES notation.

Assay type in all cases: cell-based
The target in assay [1] is Glutamate NMDA receptor; Grin1/Grin2a (Rattus norvegicus) (UniProt P35439+Q00959). The assay can be described thus: Potentiation of rat recombinant GluN1/GluN2A expressed in Xenopus laevis oocytes assessed as increase in glutamate/glycine-induced current response at 30 uM by two-electrode voltage clamp technique relative to control. In short, it runs like this:
(§1)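 Two-electrode voltage clamp at −40 mV on Xenopus oocytes coexpressing GluN1 with GluN2A, 2B, 2C or 2D. […] Compounds came from 20 mM DMSO stocks, with 0.05–0.5% final DMSO. Some GluN2A oocytes were injected with K-BAPTA to limit current run-up. Recording solution was pH 7.4, 23 °C.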

Assay [2] concerns the target Glutamate NMDA receptor; Grin1/Grin2b (Rattus norvegicus) (UniProt P35439+Q00960). The assay can be described thus: Potentiation of rat recombinant GluN1/GluN2B expressed in Xenopus laevis oocytes assessed as increase in glutamate/glycine-induced current response at 30 uM by two-electrode voltage clamp technique relative to control. Put shortly: as §1
(In two-electrode clamp one electrode senses voltage and the other passes current.)

The target of assay [3] is Glutamate NMDA receptor; Grin1/Grin2c (Rattus norvegicus) (UniProt P35439+Q00961). The assay can be described thus: Potentiation of rat recombinant GluN1/GluN2C expressed in Xenopus laevis oocytes assessed as increase in glutamate/glycine-induced current response at 30 uM by two-electrode voltage clamp technique relative to control. In short, it runs like this: as §1
Assay [4] concerns the target Ionotropic glutamate receptor NMDA 1/2D (Rattus norvegicus) (UniProt P35439+Q62645). The assay can be described thus: Potentiation of rat recombinant GluN1/GluN2D expressed in Xenopus laevis oocytes assessed as increase in glutamate/glycine-induced current response at 30 uM by two-electrode voltage clamp technique relative to control. Put shortly: as §1
The target of assay [5] is Glutamate NMDA receptor; Grin1/Grin2c (Rattus norvegicus, UniProt P35439+Q00961). Description: Potentiation of rat recombinant GluN1/GluN2C expressed in Xenopus laevis oocytes assessed as increase in glutamate/glycine-induced current response by two-electrode voltage clamp technique relative to control.

Consider `COC(=O)c1ccc(C2C(C(C)=O)=C(O)C(=O)N2CCc2c[nH]c3c(C)cccc23)cc1` (configuration not stated), for which the Activity was determined as 98% in assay [1], 81% in assay [2], 121% in assay [3] and 92% in assay [4]. The max activation in assay [3] stood at 139%. The EC50 in assay [5] is 25 µM.
As for `CCOC(=O)c1ccc(C2C(C(C)=O)=C(O)C(=O)N2CCc2c[nH]c3ccccc23)c(O)c1` (configuration not stated), the Activity in assay [1] worked out at 110%; in assay [2], 100%; in assay [3], 145%; in assay [4], 88%. Besides, the max activation in assay [3] was determined as 194%. Also, the EC50 in assay [5] is 40 µM.
For the compound `COC(=O)c1ccc(C2C(C(=O)c3cccnc3)=C(O)C(=O)N2CCc2c[nH]c3cc(Cl)ccc23)cc1` (configuration not stated), the Activity in assay [1] turned out to be 93%; in assay [2], 66%; in assay [3] it was 170%; in assay [4], 86%. In assay [3], the max activation was determined as 204%. Further, the EC50 in assay [5] was found to be 8.5 µM.
Turning to `COC(=O)c1ccc(C2C(C(=O)c3cccc(C)c3)=C(O)C(=O)N2CCc2c[nH]c3ccccc23)cc1` (configuration not stated), the Activity in assay [1] came out at 97%; in assay [2] it was 90%; in assay [3], 122%; in assay [4] it was 84%. The max activation in assay [3] came to 131%. In assay [5], the EC50 worked out at 16 µM.
`CCOC(=O)c1ccc(C2C(C(=O)c3ccncc3)=C(O)C(=O)N2CCc2c[nH]c3ccccc23)cc1` (configuration not stated): the Activity in assay [1] came out at 109%; in assay [2], 91%; in assay [3], 223%; in assay [4], 86%. For the same compound, in assay [3], the max activation came to 245%. For the same compound, the EC50 in assay [5] was 9.7 µM.
Regarding `COC(=O)c1ccc(C2C(C(C)=O)=C(O)C(=O)N2CCc2c[nH]c3ccccc23)c(F)c1` (configuration not stated), the Activity stood at 93% in assay [1], 96% in assay [2], 123% in assay [3] and 91% in assay [4]. Also, the max activation in assay [3] was 155%. The EC50 in assay [5] turned out to be 37 µM.
For `COC(=O)c1ccc(C2C(C(C)=O)=C(OC)C(=O)N2CCc2c[nH]c3ccccc23)cc1` (configuration not stated), the Activity in assay [1] worked out at 109%; in assay [2], 91%; in assay [3], 127%; in assay [4], 82%. Moreover, the max activation in assay [3] stood at 163%. Also, in assay [5], the EC50 worked out at 37 µM.
Consider `C=CC(=O)OC1=C(C(C)=O)C(c2ccc(C(=O)OC)cc2)N(CCc2c(C)[nH]c3ccccc23)C1=O` (configuration not stated), for which the Activity in assay [1] worked out at 106%; in assay [2] it was 104%; in assay [3], 125%; in assay [4], 100%. Moreover, the max activation in assay [3] turned out to be 208%. In assay [5], the EC50 is 105 µM.
On to `COC(=O)c1ccc(C2C(C(=O)c3cccnc3)=C(O)C(=O)N2CCc2c[nH]c3c(Cl)cccc23)cc1` (configuration not stated), for which the Activity in assay [1] is 90%; in assay [2], 85%; in assay [3], 127%; in assay [4], 78%. The max activation in assay [3] was 128%. In addition, the EC50 in assay [5] was 7 µM.
Turning to `COC(=O)c1ccc(C2C(C(C)=O)=C(O)C(=O)N2CCc2c[nH]c3ccccc23)c(OC)c1` (configuration not stated), the Activity is 102% in assay [1], 83% in assay [2], 132% in assay [3] and 100% in assay [4]. In assay [3], the max activation came out at 183%. For the same compound, the 50% effective concentration (EC50) in assay [5] is 46 µM.
On to `COC(=O)c1ccc(C2C(C(=O)c3cccc(Cl)c3)=C(O)C(=O)N2CCc2c[nH]c3ccccc23)cc1` (configuration not stated), for which the Activity worked out at 107% in assay [1], 83% in assay [2], 145% in assay [3] and 83% in assay [4]. Further, in assay [3], the max activation was 145%. For the same compound, the EC50 in assay [5] was determined as 8.7 µM.
For the compound `COC(=O)c1ccc(C2C(C(=O)c3cccnc3)=C(O)C(=O)N2CCc2c[nH]c3cc(OC)ccc23)cc1` (configuration not stated), the Activity in assay [1] is 84%; in assay [2] it was 98%; in assay [3], 194%; in assay [4], 85%. Also, the max activation in assay [3] was determined as 204%. Further, the EC50 in assay [5] amounted to 8 µM.
As for `COC(=O)c1ccc(C2C(C(C)=O)=C(O)C(=O)N2CCc2c[nH]c3ccccc23)c(Cl)c1` (configuration not stated), the Activity in assay [1] worked out at 103%; in assay [2], 87%; in assay [3] it was 139%; in assay [4] it was 90%. Also, the max activation in assay [3] was found to be 191%. Also, in assay [5], the EC50 is 36 µM.
Consider `COC(=O)c1ccc(C2C(C(=O)c3cccnc3)=C(O)C(=O)N2CCc2c[nH]c3c(F)cccc23)cc1` (configuration not stated), for which the Activity in assay [1] was 105%; in assay [2], 84%; in assay [3] it was 161%; in assay [4], 86%. For the same compound, the max activation in assay [3] turned out to be 191%. In addition, in assay [5], the EC50 came out at 18 µM.
As to `COC(=O)c1ccc(C2C(C(=O)c3cccnc3)=C(O)C(=O)N2CCc2c[nH]c3ccccc23)cc1` (configuration not stated), the Activity in assay [1] came to 97%; in assay [2], 76%; in assay [3] it was 180%; in assay [4], 78%. In assay [3], the max activation was found to be 201%. For the same compound, in assay [5], the EC50 is 12 µM.
Turning to `COC(=O)c1ccc(C2C(C(=O)c3ccncc3)=C(O)C(=O)N2CCc2c[nH]c3ccccc23)cc1` (configuration not stated), the Activity in assay [1] amounted to 92%; in assay [2], 87%; in assay [3], 186%; in assay [4] it was 84%. The max activation in assay [3] was found to be 196%. Also, in assay [5], the EC50 came out at 8.9 µM.
As to `CCOC(=O)c1ccc(C2C(C(C)=O)=C(O)C(=O)N2CCc2c[nH]c3ccccc23)cc1` (configuration not stated), the Activity was 104% in assay [1], 83% in assay [2], 201% in assay [3] and 91% in assay [4]. For the same compound, in assay [3], the max activation worked out at 237%. For the same compound, the EC50 in assay [5] came out at 15 µM.
Regarding `COC(=O)c1ccc(C2C(C(C)=O)=C(O)C(=O)N2CCc2c[nH]c3ccccc23)cc1O` (configuration not stated), the Activity in assay [1] turned out to be 81%; in assay [2] it was 79%; in assay [3], 123%; in assay [4] it was 90%. In assay [3], the max activation came to 151%. Besides, in assay [5], the EC50 was determined as 29 µM.
For the compound `COC(=O)c1ccc(C2C(C(=O)c3cccnc3)=C(O)C(=O)N2CCc2c(C)[nH]c3ccccc23)cc1` (configuration not stated), the Activity in assay [1] amounted to 82%; in assay [2], 77%; in assay [3] it was 174%; in assay [4], 82%. Moreover, in assay [3], the max activation came out at 204%. Besides, the EC50 in assay [5] was found to be 13 µM.
As for `CCC(=O)C1=C(O)C(=O)N(CCc2c[nH]c3ccccc23)C1c1ccc(C(=O)OC)cc1` (configuration not stated), the Activity in assay [1] came to 85%; in assay [2], 77%; in assay [3], 160%; in assay [4], 78%. Also, the max activation in assay [3] was 204%. In addition, in assay [5], the EC50 is 24 µM.
Turning to `CCCC(=O)OC1=C(C(C)=O)C(c2ccc(C(=O)OC)cc2)N(CCc2c(C)[nH]c3ccccc23)C1=O` (configuration not stated), the Activity in assay [1] is 112%; in assay [2], 93%; in assay [3] it was 186%; in assay [4], 93%. Further, the max activation in assay [3] is 184%. Also, in assay [5], the EC50 stood at 17 µM.
For the compound `COC(=O)c1ccc(C2C(C(C)=O)=C(O)C(=O)N2CCc2c[nH]c3ccccc23)c(C)c1` (configuration not stated), the Activity in assay [1] is 101%; in assay [2], 95%; in assay [3], 129%; in assay [4] it was 85%. In assay [3], the max activation was 165%. In addition, the EC50 in assay [5] stood at 35 µM.
With `COC(=O)c1ccc(C2C(C(=O)c3cccnc3)=C(O)C(=O)N2CCc2c[nH]c3cc(F)ccc23)cc1` (configuration not stated), the Activity in assay [1] amounted to 94%; in assay [2] it was 64%; in assay [3], 163%; in assay [4], 82%. Further, the max activation in assay [3] was 167%. Moreover, the EC50 in assay [5] was 13 µM.
For the compound `COC(=O)c1ccc(C2C(C(C)=O)=C(OC(C)=O)C(=O)N2CCc2c[nH]c3ccccc23)cc1` (configuration not stated), the Activity was 95% in assay [1], 90% in assay [2], 120% in assay [3] and 92% in assay [4]. For the same compound, the max activation in assay [3] was 173%. Further, the EC50 in assay [5] worked out at 52 µM.
Consider `COC(=O)c1ccc(C2C(C(=O)C(C)(C)C)=C(O)C(=O)N2CCc2c[nH]c3ccccc23)cc1` (configuration not stated), for which the Activity in assay [1] was 87%; in assay [2] it was 93%; in assay [3] it was 129%; in assay [4], 79%. Also, the max activation in assay [3] was determined as 187%. Besides, the EC50 in assay [5] turned out to be 52 µM.
On to `COC(=O)c1ccc(C2C(C(=O)c3cccc(F)c3)=C(O)C(=O)N2CCc2c[nH]c3ccccc23)cc1` (configuration not stated), for which the Activity in assay [1] turned out to be 98%; in assay [2], 83%; in assay [3], 133%; in assay [4] it was 78%. The max activation in assay [3] came to 136%. In addition, in assay [5], the EC50 worked out at 11 µM.
For the compound `COC(=O)c1ccc(C2C(C(=O)c3cccnc3)=C(O)C(=O)N2CCc2c[nH]c3cc(C)ccc23)cc1` (configuration not stated), the Activity in assay [1] is 103%; in assay [2], 82%; in assay [3], 219%; in assay [4] it was 86%. Also, in assay [3], the max activation turned out to be 218%. For the same compound, the EC50 in assay [5] turned out to be 4.3 µM.

By EC50 is commonly meant the concentration giving half of the maximal effect.
